Source: PubChem BioAssay
Sampled rows, rich in hits. Any-hit rate of the full collection: about 2.6%.
Runt-SMMHC FRET: blocks binding of human RUNX1 Runt domain to CBFb-SMMHC; inhibition, % at 20 µM; 220,000 tested, 0.74% active; Cerulean-Runt/Venus-CBFb-SMMHC FRET ratio 530/480, 1 h; AID 1434;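 active means mean inhibition across duplicate retests at 20 µM reaching about 50%, limit read from the data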;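 further: inhibitors lower the FRET ratio by blocking Runt binding to CBFb-SMMHC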
Target sequence (Q01196 whole entry, looked up, the tested form may be a part): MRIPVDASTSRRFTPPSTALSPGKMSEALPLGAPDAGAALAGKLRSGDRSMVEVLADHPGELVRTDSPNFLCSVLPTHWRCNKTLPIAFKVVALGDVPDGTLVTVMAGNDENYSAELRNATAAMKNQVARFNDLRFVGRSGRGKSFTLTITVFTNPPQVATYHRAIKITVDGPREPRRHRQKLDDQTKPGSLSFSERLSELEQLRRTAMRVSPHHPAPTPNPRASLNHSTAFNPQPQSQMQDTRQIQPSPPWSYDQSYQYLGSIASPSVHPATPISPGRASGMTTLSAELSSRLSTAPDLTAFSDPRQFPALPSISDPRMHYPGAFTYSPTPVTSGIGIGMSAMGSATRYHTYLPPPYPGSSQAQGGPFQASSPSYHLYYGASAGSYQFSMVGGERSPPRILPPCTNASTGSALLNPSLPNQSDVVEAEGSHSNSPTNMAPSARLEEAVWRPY
Target sequence (Q13951 whole entry, looked up, the tested form may be a part): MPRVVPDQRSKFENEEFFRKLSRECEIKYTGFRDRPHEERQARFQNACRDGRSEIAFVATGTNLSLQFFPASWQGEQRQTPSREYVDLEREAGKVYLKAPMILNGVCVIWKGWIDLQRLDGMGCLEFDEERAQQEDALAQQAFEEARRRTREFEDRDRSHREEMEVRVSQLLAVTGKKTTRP
RanGTP-Imp inh: inhibitors of RanGTP-importin-beta interaction, primary screen, biochemical, FRET, CFP-Ran, YFP-importin-beta, homogeneous; cell-free CFP-Ran/YFP-importin-beta FRET ratio; inhibition, % (test concentration not listed); 300,000 tested, 1.1% active; AID 2216;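 active means more than half of the replicate wells show a fall in the fluorescence ratio signal beyond about 16%, limit read from the data, passing the limit was not always enough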
IMP-1 inh-1: blocks Pseudomonas aeruginosa IMP-1 metallo-beta-lactamase; 290,000 tested, 0.45% active; purified IMP-1, nitrocefin hydrolysis, epi-absorbance fluorescence; AID 1556; inhibition, % at 5.6 µM;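 active means inhibition above the mean plus 3 SD of all compounds in the same screening run, cut at about 4.5% in these data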
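System: Purified IMP-1 | Read-out basis: Percent enzyme inhibition | Controls: IMP-1 with DMSO as 0%, enzyme-free DMSO as 100% | Replicates: One well per compound | Doses: 5.6 µM nominal single concentration | Detection: Epi-absorbance fluorescence, 480 nm excitation, 530 nm emission | Incubation: 25 °C, 15 min preincubation, 25 min reaction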
Runt-CBFb FRET: Runt domain-CBFb interaction inhibition. Q01196+Q13951. Cerulean-Runt/Venus-CBFb FRET ratio 530/480, 1 h. inhibition, % at 20 µM. 220,000 tested, 0.46% active;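 active means inhibition over about 50% at 20 µM in the single-dose screen, limit read from the data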
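Doses: 20 µM compound in 1% DMSO | Material: Cerulean-labeled Runt domain protein | Amount: Each fluorescent fusion protein 100 nM | Schedule: Two 1 h room-temperature incubations shielded from light | Measured by: FRET fluorescence | Evaluation: Loss of energy transfer signal | Controls: Unlabeled CBFb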
VIM-2 inh: inhibitors of Pseudomonas aeruginosa VIM-2 metallo-beta-lactamase. purified VIM-2, nitrocefin hydrolysis, epi-absorbance fluorescence. inhibition, % at 5.6 µM. 290,000 tested, 0.89% active;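 active means inhibition above the mean of all tested compounds plus 3 SD, cutoff set per screening run, cut at about 7.5% in these data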;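 further: red hydrolysis product quenches plate fluorescence so inhibitors raise well fluorescence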
IMP-1 inh-2: IMP-1 inhibition, counter-screen for VIM-2 inhibitors; inhibition, % at 5.6 µM; purified IMP-1, nitrocefin hydrolysis, epi-absorbance fluorescence; AID 1856; shares compounds with VIM-2 inh; 1,300 tested, under 10 active; call rule not given here
VIM-2 FRET ctr: counter-screen for VIM-2 inhibitors: epi-absorbance artifacts via FRET. shares compounds with VIM-2 inh. purified VIM-2, CCF2 FRET substrate hydrolysis. inhibition, % at 5.6 µM. 1,300 tested, 23% active. AID 1857;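 active means inhibition above the mean of all tested compounds plus 3 SD, cut at about 19% in these data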
TEM-1 inh: blocks E. coli TEM-1 beta-lactamase in VIM-2 selectivity screen; shares compounds with VIM-2 inh; Purified TEM-1, nitrocefin hydrolysis, epi-absorbance fluorescence; inhibition, % at 5.6 µM; 1,300 tested, 3% active; AID 1866;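 active means inhibition above that campaign's mean inhibition plus 3 SD, cut at about 0.46% in these data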
VIM-2 confirm 2: confirmation of P. aeruginosa VIM-2 metallo-beta-lactamase inhibitors | shares compounds with VIM-2 inh | purified VIM-2, nitrocefin hydrolysis, epi-absorbance | inhibition, % at 5.6 µM | 1,300 tested, 96% active | AID 2187;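 active means inhibition of the VIM-2 beta-lactamase enzyme above about 11% from the earlier first-round screen, limit read from the data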
Numbers stand for hits.

Cc1cccc(Nc2nc(NCCCN3CCOCC3)nc(N)c2[N+](=O)[O-])c1 was read as Runt-SMMHC FRET inactive, RanGTP-Imp inh inactive, IMP-1 inh-1 inactive, Runt-CBFb FRET inactive, VIM-2 inh 14, IMP-1 inh-2 inactive, VIM-2 FRET ctr inactive, TEM-1 inh inactive and VIM-2 confirm 2 37.
For COc1ccc(-c2nc(C#N)c(NCCCn3ccnc3)o2)cc1OC the results were Runt-SMMHC FRET inactive, RanGTP-Imp inh inconclusive, IMP-1 inh-1 inactive, Runt-CBFb FRET inactive, VIM-2 inh 17, IMP-1 inh-2 inactive, VIM-2 FRET ctr inactive, TEM-1 inh inactive and VIM-2 confirm 2 43.
O=C(O)C(c1ccccc1)N1C(=O)/C(=C\c2ccc(O)c(O)c2)SC1=S (stereo not given) was read as RanGTP-Imp inh inactive, IMP-1 inh-1 inactive, VIM-2 inh 31, IMP-1 inh-2 inactive, VIM-2 FRET ctr 50, TEM-1 inh inactive and VIM-2 confirm 2 31.
Screening CCCCN(CC)CCCNC(=O)c1cc2c(=O)n(CC)c3ccccc3c2s1 returned RanGTP-Imp inh inactive, IMP-1 inh-1 inactive, VIM-2 inh 12, IMP-1 inh-2 inactive, VIM-2 FRET ctr inactive, TEM-1 inh inactive and VIM-2 confirm 2 22.
For COC(=O)c1nc2nc(-c3cccs3)cc(C(F)(F)F)n2n1 the results were Runt-SMMHC FRET inactive, RanGTP-Imp inh inactive, IMP-1 inh-1 inactive, Runt-CBFb FRET inactive and VIM-2 inh inactive.
CCCN(CCC)CC(O)Cn1cc(/C=C/C(=O)c2cccs2)c2ccccc21 (stereo not given) was read as Runt-SMMHC FRET inactive, RanGTP-Imp inh inactive, IMP-1 inh-1 inactive, Runt-CBFb FRET inactive and VIM-2 inh inactive.
`Cc1cc(Nc2ccccc2)c2c([N+](=O)[O-])ccc(C)c2n1` gave Runt-SMMHC FRET inactive, RanGTP-Imp inh inconclusive, IMP-1 inh-1 inactive, Runt-CBFb FRET inactive and VIM-2 inh inactive.
For CC(=O)c1ccc(NC(=O)C(C)Sc2nnc(C3CCCCC3)o2)cc1 (stereo not given) the results were RanGTP-Imp inh inactive, IMP-1 inh-1 inactive and VIM-2 inh inactive.
Screening COC(=O)c1cc(S(=O)(=O)N(Cc2ccccc2)C(C)(C)C)c[nH]1 returned RanGTP-Imp inh inactive, IMP-1 inh-1 inactive and VIM-2 inh inactive.
Screening CCCCN(CC)CCNC(=O)c1cc2c(=O)n(CC)c3ccccc3c2s1 returned RanGTP-Imp inh inactive, IMP-1 inh-1 inactive, VIM-2 inh 14, IMP-1 inh-2 inactive, VIM-2 FRET ctr inactive, TEM-1 inh inactive and VIM-2 confirm 2 19.
CCOC(=O)C[C@H]1c2ccc(C(F)(F)F)cc2S(=O)(=O)N1c1cccc(OC)c1 was read as RanGTP-Imp inh inactive.
Screening COC(=O)c1ccccc1NC(=O)c1cccc(NC(=O)C(C)C)c1 returned Runt-SMMHC FRET inactive, RanGTP-Imp inh inactive, IMP-1 inh-1 inactive, Runt-CBFb FRET inactive and VIM-2 inh inactive.
Screening O=C1Nc2cc(C(=O)NCCCN3CCCC3)ccc2S/C1=C/c1ccccc1F returned RanGTP-Imp inh inactive, IMP-1 inh-1 inactive, VIM-2 inh 32.9, IMP-1 inh-2 inactive, VIM-2 FRET ctr 53.7, TEM-1 inh inactive and VIM-2 confirm 2 38.4.
Screening Nc1nc(Nc2ccccc2F)nc(NCCO)c1[N+](=O)[O-] returned Runt-SMMHC FRET inactive, RanGTP-Imp inh inactive, IMP-1 inh-1 inactive, Runt-CBFb FRET inactive and VIM-2 inh inactive.
For CN1CCN(c2ccc(NC(=O)c3ccc4c(c3)OCO4)cc2)CC1 the results were Runt-SMMHC FRET inactive, RanGTP-Imp inh inactive, IMP-1 inh-1 inactive, Runt-CBFb FRET inactive, VIM-2 inh 18, IMP-1 inh-2 inactive, VIM-2 FRET ctr inactive, TEM-1 inh inactive and VIM-2 confirm 2 31.
